Our source for the inhibition values is PubChem BioAssay AID2178 (The Scripps Research Institute Molecular Screening Center, 2009).

Among all 2,400 compounds or so, fewer than 10 were called active. These entries were drawn from the full list. Values without a mark were called inactive.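 The calls were made as follows: active = average inhibition across replicates above the hit cutoff set in the earlier primary screen; inactive = the rest.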

In general, inhibition refers to the drop in the measured response relative to a control, in per cent.

Chain of Procathepsin L (Homo sapiens) (P07711 whole entry, looked up): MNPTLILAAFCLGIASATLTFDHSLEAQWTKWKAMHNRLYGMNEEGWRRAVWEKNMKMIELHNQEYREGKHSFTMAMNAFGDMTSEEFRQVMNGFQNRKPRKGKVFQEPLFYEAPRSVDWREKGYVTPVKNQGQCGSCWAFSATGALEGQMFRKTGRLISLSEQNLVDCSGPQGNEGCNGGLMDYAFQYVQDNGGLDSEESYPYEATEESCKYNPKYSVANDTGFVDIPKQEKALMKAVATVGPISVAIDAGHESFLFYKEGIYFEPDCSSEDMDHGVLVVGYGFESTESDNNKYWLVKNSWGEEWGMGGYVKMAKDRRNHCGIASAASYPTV

The experiment deals with Procathepsin L (Homo sapiens) (UniProt P07711). In words: cathepsin L1 inhibitors, retest, confirmation, counter-screen for PFM18AAP inhibitor project, biochemical, QFRET, triplicate (AID 2178).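 Also: 0% = median of test compound wells and 100% = Z-Phe-Ala-diazomethylketone 1 µM.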 Conditions: purified cathepsin L1, Z-Leu-Arg-MCA fluorescence; at 5.96 µM; active compounds read high. In outline:
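Test system: purified recombinant cathepsin L1 enzyme; measure: percent inhibition from fluorescence change; benchmarks: Z-Phe-Ala-diazomethylketone control wells; also added: Z-Leu-Arg-MCA fluorogenic substrate; incubation: 30 min compound preincubation, then 90 min with substrate, 25 °C; repeats: triplicate; measured by: fluorescence of released MCA at 0 and 90 min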
(A counterscreen serves to expose hits that act by an unwanted route or on another target.)
As to `CCN(CC)c1ccc(NC(=O)CCc2nnc3ccc(N4CCCCC4)nn23)c(C)c1`, the inhibition was 1.25%.

On to `c1ccc2sc(NN=C3CCCC3)nc2c1`, for which the inhibition is 0.11%.

With `Cc1ccc(S(=O)(=O)N/N=C\c2cc3c(cc2[N+](=O)[O-])OCO3)cc1`, the inhibition is -3.66%.

Regarding `Cc1csc(NC(=O)NC2(C(F)(F)F)Oc3ccccc3O2)n1`, the inhibition is -4.56%.

As to `Cn1c(SCC(=O)N/N=C/c2ccc(O)c(O)c2)nc2ccccc21`, the inhibition was -2.42%.

Turning to `O=C(O)CCn1c(O)c(C=C2N=c3ccccc3=N2)sc1=S`, the inhibition is 2.67%.

In the case of `NC(=O)c1c(NC(=O)CSc2nnc(-c3ccco3)n2N)sc2c1CCCC2`, the inhibition is -6.97%.

Take `O=C(Nn1cnnc1)c1cc(Cl)ccc1Cl`: the inhibition is -2.58%.

Consider `CC(C)C1N=C2c3ccccc3N=C(SCC(=O)c3ccc(O)c(O)c3)N2C1=O` (configuration not stated), for which the inhibition is 6.47%.

For `COc1ccc(OCc2nnc3n2N=C(c2ccccc2)C(CC(=O)O)S3)cc1` (configuration not stated), the inhibition was 0.71%.

In the case of `Cc1ccc(C)c(NC(=O)NNC(=O)c2ccc3ccccc3c2O)c1`, the inhibition is -3.43%.

For the molecule `CNC(=S)NNC(=O)c1ccc(N(C)C)cc1`, the inhibition is 3.16%.

Take `CCN(CC)c1ccc(/C=N/Nc2nc(C)cc(C)n2)c(O)c1`: the inhibition is 4.21%.

For the molecule `COc1ccc(OCc2n[nH]c(=S)n2N)cc1`, the inhibition was -6.49%.

For the molecule `Cc1cc(C)nc(Nc2ncn[nH]2)n1`, the inhibition is -0.26%.

Turning to `O=C(Oc1ccc(Br)cc1C(=S)N1CCOCC1)c1cccc([N+](=O)[O-])c1`, the inhibition is -0.38%.

Take `Cc1ccc(-c2ccc(/C=C(\C#N)C(N)=S)o2)c([N+](=O)[O-])c1`: the inhibition was -0.99%.

For the molecule `O=C(CN1CCN(c2ccc(O)cc2)CC1)Nc1ccc(-c2ccccc2)cc1`, the inhibition is -1.37%.

With `Oc1ccc(/C=N/Nc2ccc(C(F)(F)F)cn2)cc1O`, the inhibition was -2.87%.

In the case of `CCCc1nc2ccccc2c(=O)n1/N=C/c1ccc(O)c(O)c1`, the inhibition was -0.21%.

Turning to `Cc1cc(C)nc(NNC2=CC(=O)CC(C)(C)C2)n1`, the inhibition was -3.35%.

For `CCN(CC)c1ccc2oc(=O)c(C)nc2c1`, the inhibition is -1.42%.

For `COc1c(O)ccc2c1CN1CCc3cc4c(cc3C1C2)OCO4` (configuration not stated), the inhibition is -3.11%.

On to `CC(C)(C)c1nnc(N/N=C/c2ccc(O)cc2)n(N)c1=O`, for which the inhibition is -5.72%.

For the molecule `Oc1ccc(/C=N/NC2=NCCCCC2)c(O)c1`, the inhibition is 1.65%.

For the molecule `CC(C)(C)C(=O)OCc1nc(-c2ccc(O)c(O)c2)cs1`, the inhibition was -4.53%.

Consider `NC(=S)N/N=C/c1coc2cc(Cl)ccc2c1=O`, for which the inhibition was 1.96%.
